High-throughput results from PubChem BioAssay.
Many of the other results were omitted from the sample, so hits are more common in it than they were.
NALP1 yeast inh: NALP1 inhibition. S. cerevisiae NALP1/ASC/caspase-1 growth, X-gal OD620, 72 h. inhibition, % at 10 µM. 280,000 compounds, 0.61% hits. AID 2071; in the data active means inhibition mostly above about 24%, no sharp cut-off; inactive means mostly below about 32%
L major viab: inhibitors of Leishmania major promastigote growth; Leishmania major promastigotes, resazurin fluorescence viability; inhibition, % at 10 µM; 200,000 compounds, 9% hits; in the data active means inhibition above about 50%;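 further: promastigotes grown with compound for 44 hours at 28 °C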
NALP3 yeast inh: blocks the NALP3 inflammasome reconstituted in yeast; Yeast reconstituted NLRP3/ASC/caspase-1, beta-gal luminescence, 24 h; 330,000 compounds, 0.39% hits; inhibition, % at 10 µM;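 active means inhibition of 50% or more; inactive means inhibition below 50%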;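 further: plate controls were induced DMSO wells for no effect and uninduced yeast grown without galactose for full effect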
T cruzi inh: T. cruzi replication inhibition; T. cruzi beta-gal in NIH3T3, luminescence, 90 h; inhibition, % (test concentration not listed); 300,000 compounds, 1.4% hits;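 active means mean inhibition across valid replicates above about 55%, limit read from the data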;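 further: signal also drops with host cell toxicity which is not excluded here; 0% = plate median of DMSO wells and 100% = zero luminescence signal; higher percent means less beta-gal luminescence so fewer parasites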
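Read-out: Parasite load inhibition, % | Test system: Mouse NIH/3T3 fibroblasts infected with β-gal-expressing T. cruzi Tulahuen C4 | Amount: 5,000 cells/well | Medium: DMEM, 2% fetal bovine serum | Signal: GalScreen β-gal luminescence, detergent lysis, 60 min | Timing: 3 h attach, ≥90 h co-culture | Also added: Tulahuen C4 trypomastigotes, 5000/well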
Calb FLC: affects C. albicans growth with fluconazole; C. albicans CaCi-2 + fluconazole, Alamar Blue growth, 48 h; growth inhibition, % (concentration not given with the values); 300,000 compounds, 0.57% hits;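 active means growth inhibition above about 58% in most replicates, limit read from the data, passing the limit was not always enough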;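 further: all wells also contain fluconazole at 8 µg/ml as a sub-toxic cotreatment; 0% = median of DMSO wells and 100% = median of geldanamycin control wells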
PolyA inh: inhibitors of polyadenylation in S. cerevisiae; S. cerevisiae SKY197-pL101 polyadenylation reporter, beta-gal luminescence; efflux-impaired pdr1/pdr3 knockout yeast; score 100 = 6 SD above DMSO; activity score, % at 12 µM; 300,000 compounds, 0.02% hits; AID 1875;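 active means lowest replicate activity score at least 50, where 100 means six control SD above control mean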;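 further: yeast exposed to compound for 9 h at 30 °C; higher score means more reporter readthrough which indicates perturbed polyadenylation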
An asterisk follows results filed as active.

For COCc1c(C(=O)OCC(=O)NCCN2C(=O)CSC2=O)oc2ccccc12 the results were NALP1 yeast inh 20.0, L major viab -5.9, NALP3 yeast inh 8.4, T cruzi inh -12.9, Calb FLC 0.3 and PolyA inh 5.6.
CCCCC1CCC(C(=O)Nc2ccc(N3CCOCC3)cc2N2CCOCC2)CC1 (configuration not stated) was read as NALP3 yeast inh 16.5.
Screening CCN(c1cccc(C)c1)S(=O)(=O)c1c(C)[nH]c(C)c1C(=O)N1CCCCC1 returned NALP1 yeast inh 4.7, NALP3 yeast inh 6.6, T cruzi inh 15.6, Calb FLC -0.3 and PolyA inh -5.3.
COc1cccc(CC2(CO)CCCN(Cc3ccccc3-c3ccco3)C2)c1 (configuration not stated) was read as NALP1 yeast inh -7.4, L major viab 7.7, NALP3 yeast inh 1.4, T cruzi inh 26.2, Calb FLC -16.2 and PolyA inh 10.3.
`CC(=O)C1=NN(c2ccccc2)C(c2ccc3c(c2)OCO3)N1c1ccc(N2CCOCC2)cc1` (configuration not stated) gave NALP1 yeast inh 34.8, L major viab 4.6, NALP3 yeast inh 25.6, T cruzi inh 24.7, Calb FLC -20.0 and PolyA inh 1.7.
O=C(Nc1ccccc1Cl)c1cccs1 was read as NALP1 yeast inh 24.2, L major viab -5.2, NALP3 yeast inh 4.9, T cruzi inh -16.7, Calb FLC 54.5 and PolyA inh 4.6.
`N#Cc1c(SCC(=O)O)nc(-c2ccccc2)c2c1CCCC2` gave NALP1 yeast inh -3.6, L major viab -10.4, NALP3 yeast inh -4.7, T cruzi inh 15.4, Calb FLC -13.8 and PolyA inh 10.7.
O=C(Oc1cccc2cccnc12)c1ccco1 was read as NALP1 yeast inh -17.5, L major viab 99.1*, NALP3 yeast inh -9.8, T cruzi inh -12.9, Calb FLC -3.0 and PolyA inh 23.7.
For CSc1ccccc1NC(=O)CN(C)CC(=O)NCC(=O)Nc1ccc(F)cc1 the results were NALP3 yeast inh 1.3, T cruzi inh -2.6, Calb FLC 7.4 and PolyA inh 6.9.
`Cc1cc(C)cc(N2C(=O)C3C4C=CC(C4)C3C2=O)c1` (configuration not stated) gave NALP1 yeast inh 37.7*, L major viab -4.6, NALP3 yeast inh 3.1, T cruzi inh 3.7, Calb FLC 2.8 and PolyA inh -3.3.
Screening COc1c(C)cccc1C(=O)NCCCNC(=O)c1ccc(C)nc1 returned NALP1 yeast inh 9.7, NALP3 yeast inh 15.4, T cruzi inh 3.7, Calb FLC 27.0 and PolyA inh -8.3.
CC(O)CNCCCOc1ccccc1OCc1ccccc1 (configuration not stated) was read as NALP1 yeast inh 7.9, L major viab 98.9*, NALP3 yeast inh -4.4, T cruzi inh 12.3, Calb FLC -0.8 and PolyA inh 7.1.
`COc1ccc(Cn2c(CCC(=O)NCCC(C)C)nc3ncccc3c2=O)cc1` gave NALP1 yeast inh 4.2, NALP3 yeast inh 1.3, T cruzi inh 5.7, Calb FLC 17.6 and PolyA inh -12.2.
For CC(C)n1nnc(-c2ccc(OCc3ccccc3F)cc2)n1 the results were NALP1 yeast inh 10.9, NALP3 yeast inh 28.1, T cruzi inh -6.1, Calb FLC 2.1 and PolyA inh 2.3.
Screening CCC(C)NCC(=O)Nc1ccc(-c2nc3cc(NC(=O)CNC(C)CC)ccc3o2)cc1 (configuration not stated) returned NALP1 yeast inh 17.9, L major viab 99.2* and NALP3 yeast inh 17.5.
For C1=CC2CC1CC2CN1CCN(Cc2ccccc2)CC1 (configuration not stated) the results were NALP1 yeast inh 66.1, L major viab 95.0*, NALP3 yeast inh 19.5, T cruzi inh 40.1, Calb FLC -2.1 and PolyA inh 8.3.
`CCN(CC)S(=O)(=O)c1ccc(C(=O)OCCN2C(=O)c3cccc4c(N5CCOCC5)ccc(c34)C2=O)cc1` gave NALP1 yeast inh 9.8, L major viab 21.2, NALP3 yeast inh 15.1, T cruzi inh -2.5, Calb FLC 4.7 and PolyA inh 7.9.
For Cc1ccc(-c2csc(NC(=O)c3ccccc3Cl)c2C(=O)O)cc1 the results were NALP1 yeast inh -14.2, NALP3 yeast inh 22.3, T cruzi inh -6.1, Calb FLC 16.4 and PolyA inh -9.3.
`NC(=S)N/N=C\c1ccccc1OCc1ccccc1` gave NALP1 yeast inh 21.6, L major viab 67.9*, NALP3 yeast inh 38.7, T cruzi inh 55.0*, Calb FLC -7.4 and PolyA inh 3.7.
COc1cc(NC(=O)c2cccc3c2C(=O)N(C2CCCCC2)C3)cc(OC)c1OC was read as NALP1 yeast inh 4.0, NALP3 yeast inh 18.0, T cruzi inh 31.9, Calb FLC 32.7 and PolyA inh 11.6.
For CCN(CC)CC(C)(C)NS(=O)(=O)c1ccc(Cl)cc1 the results were NALP1 yeast inh 14.8, L major viab 70.8*, NALP3 yeast inh 13.7, T cruzi inh 4.8, Calb FLC -10.8 and PolyA inh -15.5.
CC(=O)Nc1ccc(NC(=O)c2ccc(-n3c(C)ccc3C)cc2)cc1 was read as NALP1 yeast inh 31.4, L major viab 68.5*, NALP3 yeast inh 10.3, T cruzi inh -15.6, Calb FLC -3.1 and PolyA inh -7.9.
For O=c1c2c(nc3c(-c4ccccc4)c[nH]n13)CCCC2 the results were NALP1 yeast inh -5.5, L major viab 73.7*, NALP3 yeast inh 0.8, T cruzi inh -25.0, Calb FLC 36.3 and PolyA inh -2.3.
Cc1ccc(Oc2ccc(Cl)cc2NC(=O)c2ccc(F)cc2F)cc1 was read as NALP1 yeast inh 20.6, L major viab 58.3*, NALP3 yeast inh 0.7, T cruzi inh 14.9, Calb FLC -8.1 and PolyA inh -9.5.
C=CCO/N=C(/C)c1c(O)c(CC)c(-c2ccccc2)n(-c2ccccc2)c1=O was read as NALP1 yeast inh -45.9, L major viab 51.0*, NALP3 yeast inh 19.0, T cruzi inh -1.5, Calb FLC 28.6 and PolyA inh -0.9.
COc1ccccc1CN(Cc1cc2cc(C)cc(C)c2[nH]c1=O)Cc1nnnn1CC1CCCO1 (configuration not stated) was read as NALP1 yeast inh 0.3, L major viab 55.9*, NALP3 yeast inh 2.3, T cruzi inh 24.4, Calb FLC -0.4 and PolyA inh 0.7.
Cc1ccc2c(C)nc(Nc3nc(CSc4nc5ccccc5[nH]4)cc(=O)[nH]3)nc2c1 was read as NALP1 yeast inh -3.5, L major viab 100.2*, NALP3 yeast inh 24.1, T cruzi inh 27.6, Calb FLC inconclusive and PolyA inh -12.3.
O=C(O)c1ccccc1-c1ccccc1C(=O)Nc1cccc(-c2nc3ccccc3o2)c1 was read as NALP1 yeast inh 3.1, L major viab -12.8, NALP3 yeast inh 3.6, T cruzi inh 1.4, Calb FLC 89.0* and PolyA inh -12.8.
